Results: ChEMBL document CHEMBL2407075, “Sulphonamido-quinoxalines: search for anticancer agent” (Eur J Med Chem, 2013)

Key:
Format in all cases: functional
[1] = test system: SK-MEL-28; assay: Growth inhibition of human SK-MEL-28 cells at 10 uM after 48 hrs by sulforhodamine B assay; details: SK-MEL-28, 48 h, read-out: GI
Method in brief: (§1)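 Single-dose screen at 10 µM across the NCI 60 panel. Cells in RPMI 1640 with 5% FBS and 2 mM L-glutamine, plated at 5000–40,000/well and preincubated 24 h at 37 °C, 5% CO2. Drug in DMSO, 48 h exposure. Fixed with TCA, stained with SRB, A515 read. Percent growth is taken relative to untreated control, and inhibition is 100 minus growth.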

[2] = test system: MDA-MB-231; assay: Growth inhibition of human MDA-MB-231 cells at 10 uM after 48 hrs by sulforhodamine B assay; details: MDA-MB-231, 48 h, read-out: GI; method in brief: as §1
[3] = test system: SR; assay: Growth inhibition of human SR cells at 10 uM after 48 hrs by sulforhodamine B assay; details: read-out: GI; method in brief: as §1
[4] = test system: SN12C; assay: Growth inhibition of human SN12C cells at 10 uM after 48 hrs by sulforhodamine B assay; details: read-out: GI; method in brief: as §1
[5] = test system: OVCAR-8; assay: Growth inhibition of human OVCAR8 cells at 10 uM after 48 hrs by sulforhodamine B assay; details: OVCAR-8, 48 h, read-out: GI; method in brief: as §1
[6] = test system: NCI-H23; assay: Growth inhibition of human NCI-H23 cells at 10 uM after 48 hrs by sulforhodamine B assay; details: NCI-H23, 48 h, read-out: GI; method in brief: as §1
[7] = test system: SK-OV-3; assay: Growth inhibition of human SKOV3 cells at 10 uM after 48 hrs by sulforhodamine B assay; details: SK-OV-3, 48 h, read-out: GI; method in brief: as §1
[8] = test system: SW-620; assay: Growth inhibition of human SW620 cells at 10 uM after 48 hrs by sulforhodamine B assay; details: SW-620, 48 h, read-out: GI; method in brief: as §1
[9] = test system: SK-MEL-5; assay: Growth inhibition of human SK-MEL-5 cells at 10 uM after 48 hrs by sulforhodamine B assay; details: SK-MEL-5, 48 h, read-out: GI; method in brief: as §1
[10] = Growth inhibition of human EKVX cells at 10 uM after 48 hrs by sulforhodamine B assay; details: read-out: GI
Method in brief: (§2)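 NCI-60 one-dose primary screen at a single 10 µM concentration. Cells in RPMI 1640 with 5% FBS, preincubated 24 h at 37 °C, 5% CO2. Drug exposure 48 h, then TCA fixation, SRB staining and absorbance at 515 nm. Percent growth calculated against time-zero and untreated control wells, then converted to percent growth inhibition.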

[11] = test system: MDA-MB-468; assay: Growth inhibition of human MDA-MB-468 cells at 10 uM after 48 hrs by sulforhodamine B assay; details: MDA-MB-468, 48 h, read-out: GI; method in brief: as §1
[12] = test system: HCT-116; assay: Growth inhibition of human HCT116 cells at 10 uM after 48 hrs by sulforhodamine B assay; details: HCT-116, 48 h, read-out: GI; method in brief: as §2
[13] = test system: MOLT-4; assay: Growth inhibition of human MOLT4 cells at 10 uM after 48 hrs by sulforhodamine B assay; details: MOLT-4, 48 h, read-out: GI; method in brief: as §1
[14] = test system: SF-295; assay: Growth inhibition of human SF295 cells at 10 uM after 48 hrs by sulforhodamine B assay; details: SF-295, 48 h, read-out: GI; method in brief: as §1
[15] = test system: OVCAR-5; assay: Growth inhibition of human OVCAR5 cells at 10 uM after 48 hrs by sulforhodamine B assay; details: OVCAR-5, 48 h, read-out: GI; method in brief: as §1
[16] = test system: KM12; assay: Growth inhibition of human KM12 cells at 10 uM after 48 hrs by sulforhodamine B assay; details: KM12, 48 h, read-out: GI; method in brief: as §1
[17] = test system: CCRF-CEM; assay: Growth inhibition of human CCRF-CEM cells at 10 uM after 48 hrs by sulforhodamine B assay; details: read-out: GI
Method in brief: (§3)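 Single-dose NCI-60 prescreen at 10 µM for 48 h at 37 °C and 5% CO2, using cells grown in RPMI 1640 with 5% FBS and 2 mM glutamine. Protein was measured by SRB after TCA fixation: 10% final for adherent lines, 16% for suspension lines. Absorbance was read at 515 nm. Percent growth inhibition was obtained by subtracting percent growth from 100.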

[18] = test system: UO-31; assay: Growth inhibition of human UO31 cells at 10 uM after 48 hrs by sulforhodamine B assay; details: UO-31, 48 h, read-out: GI; method in brief: as §1
[19] = test system: COLO 205; assay: Growth inhibition of human COLO205 cells at 10 uM after 48 hrs by sulforhodamine B assay; details: COLO 205, 48 h, read-out: GI; method in brief: as §3
[20] = test system: ACHN; assay: Growth inhibition of human ACHN cells at 10 uM after 48 hrs by sulforhodamine B assay; details: read-out: GI; method in brief: as §3
[21] = test system: K562; assay: Growth inhibition of human K562 cells at 10 uM after 48 hrs by sulforhodamine B assay; details: K562, 48 h, read-out: GI; method in brief: as §1
[22] = test system: SF-268; assay: Growth inhibition of human SF268 cells at 10 uM after 48 hrs by sulforhodamine B assay; details: SF-268, 48 h, read-out: GI; method in brief: as §1
[23] = test system: HOP-62; assay: Growth inhibition of human HOP62 cells at 10 uM after 48 hrs by sulforhodamine B assay; details: HOP-62, 48 h, read-out: GI; method in brief: as §2
[24] = test system: Malme-3M; assay: Growth inhibition of human MALME-3M cells at 10 uM after 48 hrs by sulforhodamine B assay; details: read-out: GI; method in brief: as §1
[25] = test system: CAKI-1; assay: Growth inhibition of human CAKI-1 cells at 10 uM after 48 hrs by sulforhodamine B assay; details: CAKI-1, 48 h, read-out: GI; method in brief: as §3
[26] = test system: SF-539; assay: Growth inhibition of human SF539 cells at 10 uM after 48 hrs by sulforhodamine B assay; details: SF-539, 48 h, read-out: GI; method in brief: as §1
[27] = test system: SNB-75; assay: Growth inhibition of human SNB75 cells at 10 uM after 48 hrs by sulforhodamine B assay; details: SNB-75, 48 h, read-out: GI; method in brief: as §1
[28] = test system: SK-MEL-2; assay: Growth inhibition of human SK-MEL-2 cells at 10 uM after 48 hrs by sulforhodamine B assay; details: SK-MEL-2, 48 h, read-out: GI; method in brief: as §1
[29] = test system: NCI-H322M; assay: Growth inhibition of human NCI-H322M cells at 10 uM after 48 hrs by sulforhodamine B assay; details: read-out: GI; method in brief: as §1
[30] = test system: NCI-H460; assay: Growth inhibition of human NCI-H460 cells at 10 uM after 48 hrs by sulforhodamine B assay; details: NCI-H460, 48 h, read-out: GI; method in brief: as §1
[31] = test system: HL-60(TB); assay: Growth inhibition of human HL-60(TB) cells at 10 uM after 48 hrs by sulforhodamine B assay; details: HL-60, 48 h, read-out: GI
Method in brief: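 Single-dose NCI-60 primary screen at 10 µM, 48 h exposure, SRB read-out. Growth percentage of treated versus untreated cells was recorded and given as percent inhibition by subtraction.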

[32] = test system: TK-10; assay: Growth inhibition of human TK10 cells at 10 uM after 48 hrs by sulforhodamine B assay; details: TK-10, 48 h, read-out: GI; method in brief: as §1
[33] = Growth inhibition of human HCC2998 cells at 10 uM after 48 hrs by sulforhodamine B assay; details: HCC 2998, 48 h, read-out: GI; method in brief: as §2

SMILES | inhibition of growth at 10 µM [1] | inhibition of growth at 10 µM [2] | inhibition of growth at 10 µM [3] | inhibition of growth at 10 µM [4] | inhibition of growth at 10 µM [5] | inhibition of growth at 10 µM [6] | inhibition of growth at 10 µM [7] | inhibition of growth at 10 µM [8] | inhibition of growth at 10 µM [9] | inhibition of growth at 10 µM [10] | inhibition of growth at 10 µM [11] | inhibition of growth at 10 µM [12] | inhibition of growth at 10 µM [13] | inhibition of growth at 10 µM [14] | inhibition of growth at 10 µM [15] | inhibition of growth at 10 µM [16] | inhibition of growth at 10 µM [17] | inhibition of growth at 10 µM [18] | inhibition of growth at 10 µM [19] | inhibition of growth at 10 µM [20] | also measured
O=S(=O)(Nc1ccccn1)c1ccc2nc(-c3ccccc3)c(-c3ccccc3)nc2c1 | 30.3% | 80.1% | -3.25% | 38.5% | 52.8% | 46.5% | 44.9% | 47.9% | -6.25% | 80.8% | -4.67% | 72.1% | 86.8% | 76.8% | 24.3% | 61.5% | 70.7% | 45.2% | 54.2% | 34.3% | inhibition of growth at 10 µM [21]: 64.4%; inhibition of growth at 10 µM [22]: 27.6%; inhibition of growth at 10 µM [23]: 22.8%; inhibition of growth at 10 µM [24]: 32.9%; inhibition of growth at 10 µM [25]: 54.1%; inhibition of growth at 10 µM [26]: 61.9%; inhibition of growth at 10 µM [27]: 61.8%; inhibition of growth at 10 µM [28]: 39.3%; inhibition of growth at 10 µM [29]: 59.4%; inhibition of growth at 10 µM [30]: 63.4%; inhibition of growth at 10 µM [31]: 80.7%; inhibition of growth at 10 µM [32]: 30.2%; inhibition of growth at 10 µM [33]: 60.6%
NC(=S)NNS(=O)(=O)c1ccc2nc(-c3ccccc3)c(-c3ccccc3)nc2c1 | 6.93% | 17.6% | 50% | 6.98% | 5.83% | 11.6% | 5.98% | 3.72% | 39.1% | 23.7% | 30.8% | 17.8% | 28.1% | 8.92% | 4.85% | 15.9% | 35.8% | 13.7% | 4.83% | 1.83% | inhibition of growth at 10 µM [21]: 34.8%; inhibition of growth at 10 µM [22]: 2.92%; inhibition of growth at 10 µM [23]: 38.7%; inhibition of growth at 10 µM [24]: 2.94%; inhibition of growth at 10 µM [25]: 2.94%; inhibition of growth at 10 µM [26]: 21.7%; inhibition of growth at 10 µM [27]: 25.6%; inhibition of growth at 10 µM [28]: 7.94%; inhibition of growth at 10 µM [29]: 2.92%; inhibition of growth at 10 µM [30]: 15.6%; inhibition of growth at 10 µM [31]: 40.6%; inhibition of growth at 10 µM [32]: 2.74%; inhibition of growth at 10 µM [33]: 8.92%
CC(=S)NS(=O)(=O)c1ccc2nc(-c3ccccc3)c(-c3ccccc3)nc2c1 | 1.73% | 14.8% | 41% | 2.83% | 3.93% | 11.7% | 4.85% | 3.84% | 28.9% | 8.53% | 23.7% | 14.5% | 20.5% | 5.83% | 2.84% | 16.8% | 24.8% | 10.6% | 4.64% | 16.6% | inhibition of growth at 10 µM [21]: 26.8%; inhibition of growth at 10 µM [22]: 1.86%; inhibition of growth at 10 µM [23]: 2.84%; inhibition of growth at 10 µM [24]: 2.85%; inhibition of growth at 10 µM [25]: 5.83%; inhibition of growth at 10 µM [26]: 3.29%; inhibition of growth at 10 µM [27]: 26.9%; inhibition of growth at 10 µM [28]: 8.53%; inhibition of growth at 10 µM [29]: 17.8%; inhibition of growth at 10 µM [30]: 8.63%; inhibition of growth at 10 µM [31]: 35.3%; inhibition of growth at 10 µM [32]: 6.93%; inhibition of growth at 10 µM [33]: 6.23%
